Screening results as filed in PubChem.
Apaf1 inhib – inhibitors of human Apaf-1 apoptosome, primary screen, biochemical, DEVD-Rh110 fluorescence, uHTS. Apoptotic protease-activating factor 1 (Homo sapiens), O14727. actives 0.71% (n = 330,000). reconstituted apoptosome caspase-3 activity. AID 489030, 2010. inhibition, % at 20 µM; active = inhibition of at least 40% at 20 µM
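Assay system – apoptosome proteins · Medium – Hepes buffer, pH 7.5 · Also added – cytochrome c with DEVD-Rh110 · Timing – 30 min compound preincubation, 50 min activation, room temperature · Detection – Rh110 fluorescence, excitation 480 nm, emission 540 nm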
MEKK2 WT-MEK5 – modulators of MEK5 binding to wildtype MEKK2, primary screen, biochemical, multiplex bead flow cytometry, Alexa488-MEK5 | Alexa488-MEK5 binding to MEKK2 WT; actives lie on both sides | binding response (% of control), % at 10 µM | actives 1.1% (n = 290,000); in the data active = binding response below about 67% or above about 130%; inconclusive = no clear call, values can overlap the other calls; inactive = in between
MEKK3 PB1 HTS – modulators of MEKK3-MEK5 PB1 binding, primary screen, biochemical, wildtype MEKK3, multiplex bead flow cytometry, Alexa488-MEK5. Mitogen-activated protein kinase kinase kinase 3 (Homo sapiens), Q99759. bead-based flow cytometry, Alexa488-MEK5 binding to MEKK3; actives lie on both sides; 0 = blocked by unlabeled MEK5, 100 = vehicle. binding response (% of control), % at 10 µM. actives 1.4% (n = 290,000). AID 1529, 2009;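 active = binding response more than 3 SD above or below the average of its plate-row segment, actives on both sides; inconclusive = wells at one plate position flagged as instrument error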;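 note: Alexa488 bead fluorescence after subtracting the streptavidin-only scavenger bead signal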
UBC13 inh – UBC13 polyubiquitin chain formation inhibitors, primary screen, biochemical, TR-FRET, uHTS; Ubiquitin-conjugating enzyme E2 N (Homo sapiens), P61088; actives 0.47% (n = 330,000); inhibition, % at 20 µM; in the data active = inhibition above about 45%, passing the limit was not always enough; inconclusive = no clear call, values can overlap the other calls
Target sequence (P61088 whole entry, looked up): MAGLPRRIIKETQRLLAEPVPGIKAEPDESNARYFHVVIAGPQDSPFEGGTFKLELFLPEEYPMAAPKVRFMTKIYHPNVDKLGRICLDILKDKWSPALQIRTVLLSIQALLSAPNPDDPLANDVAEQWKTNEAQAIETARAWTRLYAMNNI
MEKK2 mut-MEK5 – MEK5 binding signal on mutant MEKK2 PB1, primary screen, biochemical, multiplex bead flow cytometry, Alexa488-MEK5; actives 0.35% (n = 290,000); percent response, % at 10 µM; Alexa488-MEK5 binding to MEKK2 mutant; AID 1530, 2009; in the data active = percent response above about 24%, passing the limit was not always enough
MEKK2wt confirm – modulators of MEK5 binding to wildtype MEKK2, confirmation, biochemical, single concentration, multiplex bead flow cytometry | shares compounds with MEKK3 PB1 HTS | Alexa488-MEK5 binding to MEKK2 WT; actives lie on both sides | binding response (% of control), % at 10 µM | actives 2.4% (n = 5,900); in the data active = binding response below about 16% or above about 210%; inactive = in between
MEKK2mut-MEK5 – mutant MEKK2 PB1-MEK5 binding signal retest – biochemical, single concentration, multiplex bead flow cytometry, confirmation | shares compounds with MEKK3 PB1 HTS | Alexa488-MEK5 binding to MEKK2 mutant | percent response, % at 10 µM | actives 2% (n = 5,900) | AID 1893, 2009; in the data active = percent response mostly above about 71%, no sharp cut-off; inactive = mostly below about 38%;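 note: higher means compound restores mutant binding toward wildtype level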
MEKK3 confirm – MEKK3 wild-type PB1 binding to MEK5, inhibitors, confirmation, biochemical, bead multiplex flow cytometry, single concentration, wildtype; actives 1.8% (n = 5,900); AID 1894, 2009; Alexa488-MEK5 binding to MEKK3; stronger effect = lower value; shares compounds with MEKK3 PB1 HTS; binding response (% of control), % at 10 µM;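 active = binding response below 72% of control, or above a set upper limit, though filed actives all read lower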
Casp3 counter – CASP3 inhibitor validation, counterassay for project on UBE2N polyubiquitination blockers, biochemical, one dose; shares compounds with UBC13 inh; Recombinant caspase-3, Caspase-Glo 3/7 luminescence, 60 min; inhibition, % at 20 µM; actives 4% (n = 1,400); AID 488856, 2010;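 active = mean inhibition across replicates above about 26%, limit read from the data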
Target sequence (P42574 whole entry, looked up): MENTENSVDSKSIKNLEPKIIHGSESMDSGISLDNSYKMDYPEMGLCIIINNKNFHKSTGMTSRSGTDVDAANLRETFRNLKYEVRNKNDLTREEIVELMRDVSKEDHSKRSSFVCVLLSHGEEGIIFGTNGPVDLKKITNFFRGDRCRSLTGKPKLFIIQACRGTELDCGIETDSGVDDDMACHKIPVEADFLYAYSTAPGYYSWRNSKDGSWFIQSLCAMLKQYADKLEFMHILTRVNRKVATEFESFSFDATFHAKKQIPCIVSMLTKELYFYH
UBC13 confirm – UBC13 polyubiquitination inhibitors, single-point retest, confirmation, biochemical, TR-FRET, single concentration; actives 68% (n = 1,400); inhibition, % at 10 µM; shares compounds with UBC13 inh; in the data active = inhibition above about 45%; inconclusive = no clear call, values can overlap the other calls
Each line names hits and unclear results; the compound was inactive in the other large screens (follow-up assays come after a bar, where shown); [ ] = remark or other dose. Compounds with a hit are over-represented: about 2.9% of the library has one in this group of screens.

CCc1cc(C(=O)N=Nc2c(O)[nH]c3ccc([N+](=O)[O-])cc23)c2ccccc2n1	none
Cc1ccc(O)c(N=Nc2ccc(S(=O)(=O)N3CCCC3)cc2)c1	MEKK3 PB1 HTS 132 | MEKK2wt confirm inactive | MEKK2mut-MEK5 inactive | MEKK3 confirm inactive
Cc1ccc(-c2nn(-c3ccccc3)cc2CSC(=N)N)cc1	MEKK2 WT-MEK5 205, UBC13 inh 45, MEKK2 mut-MEK5 52 | MEKK2wt confirm inactive | MEKK2mut-MEK5 inactive | MEKK3 confirm inactive | Casp3 counter inactive | UBC13 confirm 48
COc1ccc(C2/C(=C(\O)c3ccc4c(c3)OCCO4)C(=O)C(=O)N2CCCn2ccnc2)cc1 (centres undefined)	none
CCOc1ccccc1NC(=O)Nc1ccc(Br)cc1C	none
COCCNC(=O)/C(C#N)=c1\s/c(=C\c2ccccc2OC(F)F)c(=O)n1Cc1ccccc1	none
CCN(Cc1ccccc1)c1ccc(/C=N/N=C(N)N)cc1	none
COc1ccc2nc(C)cc(N/N=C/c3cccc(OC)c3O)c2c1	MEKK2 WT-MEK5 260.0, UBC13 inh 58.4, MEKK2 mut-MEK5 72.0 | MEKK2wt confirm 236.0 | MEKK2mut-MEK5 79.0 | MEKK3 confirm inactive | Casp3 counter inactive | UBC13 confirm 110.9
C/C=C1\COC(C(=O)NCCN2CCCC2)(C(F)(F)F)C=C1C=C1CCCCC1 (centres undefined)	MEKK2 WT-MEK5 141, UBC13 inh 55 | MEKK2wt confirm inactive | MEKK2mut-MEK5 inactive | MEKK3 confirm inactive | Casp3 counter inactive | UBC13 confirm 52
O=C(c1cc(-c2ccc(Cl)cc2)n[nH]1)N1CCN(C(=O)c2ccco2)CC1	none
CCCCn1c(N)c(N(C(=O)CSc2nnc(C)n2-c2ccccc2)C2CCCC2)c(=O)[nH]c1=O	none (no result: MEKK2 WT-MEK5, MEKK3 PB1 HTS, MEKK2 mut-MEK5)
CC[C@@H](C)[C@H](CN[C@H](CNC)C(C)C)NC[C@@H](C)c1ccc(CC(C)C)cc1	MEKK2 WT-MEK5 185, UBC13 inh 89 | MEKK2wt confirm inactive | MEKK2mut-MEK5 71 | MEKK3 confirm inactive | Casp3 counter inactive | UBC13 confirm 72
CCCCCc1cc(=O)oc2c(C(CCN(CC)CC)c3ccc(N(C)C)cc3)c(OC)cc(OC)c12 (centres undefined)	MEKK2 WT-MEK5 166.0, UBC13 inh 79.9 | MEKK2wt confirm inactive | MEKK2mut-MEK5 inactive | MEKK3 confirm inactive | Casp3 counter inactive | UBC13 confirm inactive
COC(=O)c1onc(-c2c(Cl)cccc2Cl)c1C(=O)OC	none
CC12CCC(=O)N1C(C(=O)OCC(=O)Nc1ccc(S(N)(=O)=O)cc1)CS2 (centres undefined)	MEKK2 WT-MEK5 49.0[inhibitor] | MEKK2wt confirm inactive | MEKK2mut-MEK5 inactive | MEKK3 confirm inactive
CCN(Cc1ccccc1)c1ccc(/C=N/NC(=S)NC(C)C)cc1	MEKK3 PB1 HTS 59.0[inhibitor] | MEKK2wt confirm inactive | MEKK2mut-MEK5 inactive | MEKK3 confirm inactive
NC1=NC[C@H](Cc2ccccc2)N1CCCCC1CCCCC1	Apaf1 inhib 66.9, MEKK2 WT-MEK5 151.0, UBC13 inh 85.7 | MEKK2wt confirm inactive | MEKK2mut-MEK5 inactive | MEKK3 confirm inactive | Casp3 counter inactive | UBC13 confirm 80.5
CCc1ccc(NC(=O)C(=O)NCCOc2ccccc2Cl)cc1	none
O=C(CSc1nnc(COc2ccccc2Cl)o1)NC(=O)NCc1ccco1	none
Cc1ccccc1NC(NC(=O)c1cccnc1)C(Cl)(Cl)Cl (centres undefined)	MEKK3 PB1 HTS 132 | MEKK2wt confirm inactive | MEKK2mut-MEK5 inactive | MEKK3 confirm inactive
CS(=O)(=O)N1CCC(C(=O)Nc2cccc(Cl)c2)CC1	none
O=C(C[n+]1ccc(/C=C/c2ccccc2)cc1)c1ccc2c(c1)OCCO2	MEKK2 WT-MEK5 174, UBC13 inh 53 | MEKK2wt confirm inactive | MEKK2mut-MEK5 inactive | MEKK3 confirm inactive | Casp3 counter inactive | UBC13 confirm inactive
COc1ccccc1N1CCN(C(=O)CCCCCn2c(=O)[nH]c3ccsc3c2=O)CC1	none
Cc1c(CCOC(=O)C23CC4(C)CC(C)(CC(C)(C4)C2)C3)sc[n+]1CC(=O)c1ccccc1	MEKK2 WT-MEK5 158.0, UBC13 inh 70.3 | MEKK2wt confirm inactive | MEKK2mut-MEK5 inactive | MEKK3 confirm inactive | Casp3 counter inactive | UBC13 confirm 87.8
COc1ccc(/C=C/C(=O)NCCCN2CCCCCC2)cc1	MEKK2 WT-MEK5 155, MEKK2 mut-MEK5 28 | MEKK2wt confirm inactive | MEKK2mut-MEK5 inactive | MEKK3 confirm inactive
NC(N)=N/N=C/c1ccc2cccc(OCc3ccccc3)c2n1	MEKK2 WT-MEK5 148.0, UBC13 inh 50.1 | MEKK2wt confirm 2.0[inhibitor] | MEKK2mut-MEK5 inactive | MEKK3 confirm 2.0 | Casp3 counter inactive | UBC13 confirm inactive
CC(OC(=O)Cc1ccsc1)C(=O)Nc1ccc(C(N)=O)cc1 (centres undefined)	none (no result: MEKK2 WT-MEK5, MEKK3 PB1 HTS, MEKK2 mut-MEK5)
Cc1[nH]n(-c2ccccc2)c(=O)c1N=Nc1cccc(C(=O)O)c1	none
c1ccc(Nc2nc(NCc3ccco3)c3ccccc3n2)cc1	MEKK2 WT-MEK5 174.0, UBC13 inh 48.0 | MEKK2wt confirm inactive | MEKK2mut-MEK5 inactive | MEKK3 confirm inactive | Casp3 counter inactive | UBC13 confirm 76.5
